According to ChEMBL document CHEMBL1125226, “Antineoplastic activity of didemnin congeners: nordidemnin and modified chain analogues” (1991):

Key:
Assay type in all cases: functional, Mus musculus
B16 [1] = test: Antitumor activity against B16 melanoma from B6 D2 F1 female mice(T/C) was evaluated from the median survival time of treated mice (T) over that of control mice (C) at a dose of 0.50 mg/kg/day
Summary of the method: (§1)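 B6D2F1 female mice (C57BL/6 ♀ × DBA/2 ♂) implanted ip on day 0 with 0.5 mL of B16 tumor suspension (1 g homogenized in 9 mL 0.9% saline). Dosing ip on days 1, 5 and 9. Day-5 survivors give toxicity. Median survival of treated vs control mice gives T/C%, with ≥125% significant.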

B16 [2] = test: Antitumor activity against B16 melanoma from B6 D2 F1 female mice evaluated as the number of survivors on day 5 at a dose of 0.06 mg/kg/day; summary of the method: as §1
L1210 [3] = test: Antitumor activity against L1210 Lymphoid Leukemia from CDF1 female mice (T/C) as median survival time of treated mice (T) over that of control mice (C) at a dose of 1.0 mg/kg/day
Summary of the method: (§2)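 L1210 leukemia, 10⁵ cells ip on day 0 into CDF1 female mice (BALB/c ♀ × DBA/2 ♂). Drug in 2% methanol given ip on days 1, 5 and 9, 10 mice per group. Survivors and body weight recorded on days 1 and 5, with toxicity as survivors on day 5. Deaths followed for 30 days. T/C = treated/control median survival time, significant at ≥125%.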

B16 [4] = test: Antitumor activity against B16 melanoma from B6 D2 F1 female mice(T/C) was evaluated from the median survival time of treated mice (T) over that of control mice (C) at a dose of 1 mg/kg/day; summary of the method: as §1
B16 [5] = test: Antitumor activity against B16 melanoma from B6 D2 F1 female mice evaluated as the number of survivors on day 5 at a dose of 1 mg/kg/day; summary of the method: as §1
P388 [6] = test: Antitumor activity against P388 Leukemia from CDF1 female mice evaluated as Median survival time of treated mice at a dose of 0.75 mg/kg/day
Summary of the method: (§3)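 CDF1 female mice (BALB/c × DBA/2) inoculated ip with 10⁶ P388 cells on day 0. Drug given ip in 2% methanol on days 1, 5 and 9. Ten mice per dose group, with a larger control group. Body weight and survival were recorded on days 1 and 5, with toxicity taken as survivors on day 5. Mortality was followed for 30 days to give median survival time.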

B16 [7] = test: Antitumor activity against B16 melanoma from B6 D2 F1 female mice evaluated as the number of survivors on day 5 at a dose of 0.25 mg/kg/day; summary of the method: as §1
B16 [8] = test: Antitumor activity against B16 melanoma from B6 D2 F1 female mice evaluated as the number of survivors on day 5 at a dose of 0.50 mg/kg/day (repeated ip injections, day 1-9); conditions: route intraperitoneal
Summary of the method: (§4)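 B16 melanoma homogenate (1 g tumor in 9 mL 0.9% saline), 0.5 mL implanted ip on day 0 in B6D2F1 female mice (C57BL/6 ♀ × DBA/2 ♂). Treatment ip once daily from day 1 to day 9. Toxicity scored as survivors on day 5. Median survival recorded and T/C computed as treated/control median survival, ≥125% significant.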

P388 [9] = test: Antitumor activity (T/C) was evaluated from the median survival time of treated mice (T) over that of control mice (C) at a dose of 0.12 mg/kg/day
Summary of the method: (§5)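 CDF1 female mice (BALB/c ♀ × DBA/2 ♂) given 10⁶ P388 cells ip on day 0. Drug in 2% methanol given ip on days 1, 5 and 9, 10 mice per group and more controls. Toxicity is survivors on day 5, with weight change between days 1 and 5. Mortality followed 30 days. T/C% is treated over control median survival (NCI method), significant at ≥125%.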

P388 [10] = test: Antitumor activity (T/C) was evaluated from the median survival time of treated mice (T) over that of control mice (C) at a dose of 0.06 mg/kg/day; summary of the method: as §5
B16 [11] = test: Antitumor activity against B16 melanoma from B6 D2 F1 female mice as average weight change of animals between day 1 and day 5 after tumor implementation at a dose of 0.06 mg/kg/day (repeated ip injections, day 1-9); conditions: route intraperitoneal
Summary of the method: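 B6D2F1 female mice (C57BL/6 × DBA/2) were implanted ip on day 0 with 0.5 mL of B16 suspension (1 g tumor homogenized in 9 mL 0.9% saline). Ip treatment was given once daily, day 1 to day 9. Body weight was recorded on days 1 and 5 after implantation, and the mean change per group was reported.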

B16 [12] = test: Antitumor activity against B16 melanoma from B6 D2 F1 female mice evaluated as the number of survivors on day 5 at a dose of 0.03 mg/kg/day (repeated ip injections, day 1-9); conditions: route intraperitoneal; summary of the method: as §4
P388 [13] = test: Antitumor activity (T/C) was evaluated from the median survival time of treated mice (T) over that of control mice (C) at a dose of 0.03 mg/kg/day; summary of the method: as §5
B16 [14] = test: Antitumor activity against B16 melanoma from B6 D2 F1 female mice as Median survival time of treated mice at a dose of 0.03 mg/kg/day (repeated ip injections, day 1-9); conditions: route intraperitoneal; summary of the method: as §4
P388 [15] = test: Antitumor activity was evaluated from the median survival time of treated mice (T) over that of control mice (C) at a dose of 1 mg/kg/day
L1210 [16] = test: Antitumor activity against L1210 Lymphoid Leukemia from CDF1 female mice (T/C) as median survival time of treated mice (T) over that of control mice (C) at a dose of 0.25 mg/kg/day; summary of the method: as §2
L1210 [17] = test: Antitumor activity against L1210 Lymphoid Leukemia from CDF1 female mice as the number of survivors on day 5 at a dose of 1.0 mg/kg/day; summary of the method: as §2
P388 [18] = test: Average weight change of animals between day 1 and day 5 after tumor implementation at a dose of 0.75 mg/kg/day
Summary of the method: (§6)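 P388 leukemia: CDF1 female mice were inoculated ip with 10⁶ cells on day 0. Treatment in 2% methanol was given ip on days 1, 5 and 9, with 10 mice per group and a larger control group. Body weight was recorded on days 1 and 5 post-implant, and the average change was reported.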

P388 [19] = test: Antitumor activity against P388 Leukemia from CDF1 female mice evaluated as the number of survivors on day 5 at a dose of 0.06 mg/kg/day; summary of the method: as §3
P388 [20] = test: Average weight change of animals between day 1 and day 5 after tumor implementation at a dose of 0.50 mg/kg/day; summary of the method: as §6
L1210 [21] = test: Antitumor activity against L1210 Lymphoid Leukemia from CDF1 female mice evaluated as the number of survivors on day 5 at a dose of 0.25 mg/kg/day; summary of the method: as §2
B16 [22] = test: Antitumor activity against B16 melanoma from B6 D2 F1 female mice evaluated as Median survival time of treated mice at a dose of 0.50 mg/kg/day; summary of the method: as §1
P388 [23] = test: Antitumor activity against P388 Leukemia from CDF1 female mice evaluated as number of survivors on day 5 at a dose of 1 mg/kg/day; summary of the method: as §3
P388 [24] = test: Average weight change of animals between day 1 and day 5 after tumor implementation at a dose of 0.12 mg/kg/day; summary of the method: as §6
L1210 [25] = test: Antitumor activity against L1210 Lymphoid Leukemia from CDF1 female mice evaluated as Median survival time of treated mice at a dose of 0.25 mg/kg/day; summary of the method: as §2
B16 [26] = test: Antitumor activity against B16 melanoma from B6 D2 F1 female mice evaluated as the number of survivors on day 5 at a dose of 0.50 mg/kg/day; summary of the method: as §1

Molecule `COc1ccc(C[C@H]2C(=O)O[C@H](C)[C@H](NC(=O)[C@@H](CC(C)C)N(C)C(=O)C3CCCN3C(=O)[C@@H](C)O)C(=O)NC(C(C)C)[C@H](O)CC(=O)O[C@@H](C(C)C)C(=O)[C@H](C)C(=O)N[C@@H](CC(C)C)C(=O)N3CCC[C@H]3C(=O)N2C)cc1` (stereo partly specified) [NORDIDEMNIN] has a T/C (B16 [1]) of 147%, a Toxicity (B16 [2]) of 1 and a T/C (L1210 [3]) of 123%. The T/C (B16 [4]) was 154%, the Toxicity (B16 [5]) was 1 and the “median survival time, days” value (P388 [6]) was 19.4. For the same molecule, the Toxicity (B16 [7]) was 1, the Toxicity (B16 [8]) was 1 and the T/C (P388 [9]) was 133%. The T/C (P388 [10]) was 123%, the Body weight change (B16 [11]) was -0.3 g and the Toxicity (B16 [12]) was 0.9. For the same molecule, the T/C (P388 [13]) was 112%, the “median survival time, days” value (B16 [14]) was 26.5 and the T/C (P388 [15]) was 180%. The T/C (L1210 [16]) was 111%, the Toxicity (L1210 [17]) was 1 and the Body weight change (P388 [18]) was -1.7 g. For the same molecule, the Toxicity (P388 [19]) was 1, the Body weight change (P388 [20]) was -1.2 g and the Toxicity (L1210 [21]) was 1. The “median survival time, days” value (B16 [22]) was 28, the Toxicity (P388 [23]) was 1 and the Body weight change (P388 [24]) was -0.7 g. For the same molecule, the “median survival time, days” value (L1210 [25]) was 10.1 and the Toxicity (B16 [26]) was 1.
